FLuc inhib CS: counter-screen for luciferase assay inhibitors: firefly luciferase inhibition | 200,000 tested, 1.5% active | ATPLite firefly luciferase biochemical luminescence, 10 min | inhibition, % at 10 µM;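 active means inhibition above about 50% when tested at 10 µM, limit read from the data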
Target sequence (P08659 whole entry, looked up): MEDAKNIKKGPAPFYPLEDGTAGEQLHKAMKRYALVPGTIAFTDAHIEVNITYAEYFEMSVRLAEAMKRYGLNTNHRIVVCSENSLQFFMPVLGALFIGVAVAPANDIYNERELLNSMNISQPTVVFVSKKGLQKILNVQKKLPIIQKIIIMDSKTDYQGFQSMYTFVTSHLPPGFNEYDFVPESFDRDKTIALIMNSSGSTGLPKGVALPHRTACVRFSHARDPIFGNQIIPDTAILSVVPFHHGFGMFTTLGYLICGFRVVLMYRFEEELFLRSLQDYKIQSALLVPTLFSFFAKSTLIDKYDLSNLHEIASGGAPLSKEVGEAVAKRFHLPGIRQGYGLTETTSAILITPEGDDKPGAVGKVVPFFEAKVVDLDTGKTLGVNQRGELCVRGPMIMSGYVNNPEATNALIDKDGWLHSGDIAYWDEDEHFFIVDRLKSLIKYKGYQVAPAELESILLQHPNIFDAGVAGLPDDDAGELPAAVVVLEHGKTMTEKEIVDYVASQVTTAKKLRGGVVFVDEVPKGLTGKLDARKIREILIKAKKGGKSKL
PPC-1+TRAIL kill: kills PPC-1 cancer cells in the presence of TRAIL; PPC-1 cells + TRAIL, ATPLite viability luminescence; cell killing (% activity), % at 4 µM or 5 µM; 220,000 tested, 0.41% active;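 active means cell killing above 50% in the first pass at 4 µM, then a duplicate retest at 5 µM averaging 50% or more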;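 further: plate controls were cells with TRAIL plus DMSO for no effect and medium-only wells lacking cells for full effect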
FLuc stim CS: firefly luciferase counter-screen for stimulation assays; ATPlite luciferase biochemical, luminescence, 10 min; 0 = ATP-free wells, 1 = DMSO control; activation factor at 10 µM; 200,000 tested, under 10 active;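 active means luciferase activation factor, scaled between plate controls, of at least 2 with compound at 10 µM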
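assay system = Luciferase/luciferin detection reagent, cell-free biochemical luciferase assay | also added = ATP substrate | times = 10 min post-reagent at room temperature | measured by = luminescence from luciferase reaction | measure = luciferase activation, seen as luminescence increase over controls | benchmarks = low control with PBS replacing ATP, high control enzyme plus ATP without compound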
C8 TRAIL sens: caspase-8 TRAIL sensitization; NB7+C8 cells + TRAIL, ATPlite viability luminescence; inhibition (viability loss, TRAIL sensitization), % at 10 µM; 360,000 tested, 1% active; AID 624354;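 active means compounds causing at least 50% loss of cell viability in the single-dose screen, relative to plate controls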
Active calls of the source: *; . = no result given; ! = not active in a repeat. An excerpt weighted towards active compounds, which were near 1.5% of everything screened.

SMILES	FLuc inhib CS	PPC-1+TRAIL kill	FLuc stim CS	C8 TRAIL sens
CCCCCCN1C[C@H](n2cc(COC(=O)c3ccccc3)nn2)[C@@H](O)C[C@@H]1c1ccc(C)cc1	.	.	.	-3
Cc1ccccc1OCC(=O)NCC(c1cccs1)N1CCOCC1 (configuration not stated)	.	.	.	23
CCNC(=O)CSc1nc(-c2ccc(F)cc2)cs1	8	6	0.9	2
CN(C)c1ccc(N=Nc2nccs2)cc1	.	.	.	77*
O=C1c2ccccc2/C(=C\C#Cc2ccccn2)N1c1ccccc1	.	.	.	74*
CCOc1ccc(NC(=S)Nc2cccc3cnccc23)cc1	-6	34	1.1	-4
CN(C(=S)NC(=O)c1ccc(Cl)cc1)C1CCCCC1	.	.	.	50*
CCOc1ccc(NC(=O)Nc2cccc(C)n2)cc1	.	.	.	13
Cc1ccc(CNc2ccc(N3C(=O)CCCC3=O)cc2[N+](=O)[O-])cc1	-4	27	1	-10
Cc1cccc(Sc2c([N+](=O)[O-])ncn2C)c1	52*	14	0.5	-6
O=C(Nc1ncccn1)c1ccc([N+](=O)[O-])cc1	0	1	1	-3
O=C(CSc1nnc(NC(=O)c2ccc(F)cc2)s1)NC1CCCC1	.	.	.	63*
O=C1C(=Cc2ccc(F)cc2)CCc2ccccc21	.	.	.	80*
N#Cc1cccc(NCC(=O)Nc2ccc3c(c2)OCCO3)c1	65*	22	0.3	28
Cc1c(Cl)cccc1NC(=O)CCN1C(=O)NC(C)(C)C1=O	.	.	.	-29
Cc1cc(C)nc(N/N=C/c2sccc2C)n1	11	-6	0.9	1
Clc1ccc2nc(N3CCCCC3)[nH]c2c1	39	29	0.6	48
Nc1nc2ccccc2n1C(=O)c1cccs1	69*	30	0.3	47
CCC(=O)N1CCCc2cc(S(=O)(=O)N3CCN(c4ncccn4)CC3)ccc21	-6	10	1.1	19
O=C(COC(=O)CNC(=O)C1CCCCC1)Nc1ccccc1OC(F)F	.	.	.	-12
CC(C)=NN/C(N)=N/C(=S)Nc1ccc(C)cc1	54*	10	0.5	-25
CCCN1C(=O)c2ccc(C(=O)Nc3nccs3)cc2C1=O	17	-6	0.8	-4
O=C(N/N=C/c1cc2c(cc1Cl)OCO2)c1ccc2c(c1)OCCO2	.	8	.	6
O=C(Nc1nnc(-c2ccccc2)o1)NC1CCCCC1	-2	6	1	61*
COc1cccc(C(=O)O/N=C(\N)c2ccncc2)c1	89*	18	0.1	53*
SMILES	FLuc inhib CS	PPC-1+TRAIL kill	FLuc stim CS	C8 TRAIL sens
CCOC(=O)Cc1csc(NC(=S)NC(=O)c2ccccc2)n1	34	-3	0.7	35
O=C(/C=C/c1ccc(Cl)cc1)NC(=S)Nc1ccccc1C(=O)O	.	-5	.	-42
CN=c1scc(-c2ccccc2Br)n1/N=C/c1ccc[nH]1	54*	15	0.5	.
Cc1cccc(NC(=S)NNC(=O)c2csc3c2CCCC3)c1	57*	8	0.4	44
Cc1cccn2cc(-c3ccc(F)cc3)cc12	-4	3	1	1
Nc1nn(-c2cccc(F)n2)cc1-c1ccc(Cl)cc1	57*	26	0.4	47
Cc1cccc(/C=C/C(=O)c2ccc(N3CCOCC3)cc2)c1	22	-7	0.8	.
CCOC(=O)c1cc(CC)sc1NC(=O)COC(=O)c1cc[n+]([O-])cc1	-3	9	1	-6
CN1/C(=C\C(=O)C[n+]2ccc(C(=O)c3ccccc3)cc2)C(C)(C)c2ccccc21	-3	21	1	55*
COc1ccc(C(=O)NN/C(=N/S(=O)(=O)c2ccc(C)cc2)c2ccccc2)cc1	.	21	.	28
COc1ccc(C#Cc2c(-c3ccsc3)oc3ccc(N4CCOCC4)cc23)cc1	.	.	.	21
CC(C)c1ccc2c(c1)CC[C@H]1[C@](C)(CN)CCC[C@]21C	.	.	.	68*!
CCC(CN(C)C)Oc1cc(NCc2ccccc2)c2ncn(C(C)C)c2c1 (configuration not stated)	.	.	.	58*
N=NC(=O)c1ccccc1Nc1c(O)[nH]c2ccccc12	.	.	.	91*
COc1cc(/C=C/c2cc(C(=O)O)c3ccccc3n2)cc(OC)c1O	38	35	0.6	-1
Cc1ccc(NC(=O)c2nc[nH]c2C(=O)NCc2ccccc2)cc1	.	.	.	14
COC1=CC(=O)c2ccccc2C1=O	.	.	.	88*
C/C(=N/N=C/c1ccc(N(C)C)cc1)c1ccccc1	77*	18	0.2	56*

Compound activity as filed in PubChem.
